# Results of several laboratories.
# Target: Dual specificity tyrosine-phosphorylation-regulated kinase 1B (DYRK1B, Homo sapiens, UniProt Q9Y463)
# Read-out: enzyme activity
# Mode: inhibitor
SMILES,method,concentration,remaining activity [%]
Cc1cnc(NC2CCOCC2)nc1-n1cnc(C(=O)NC(CN)c2cc(F)cc(Cl)c2)c1 (centres unmarked),radiometric,1 µM,80
CC(C)(O)[C@H]1CC[C@H](Nc2ccc3ncc(-c4cccc(C(F)(F)F)c4)n3n2)CC1,,1 µM,15.3
O=C(O)c1ccc2c(c1)nc(Nc1ccc(Cl)cc1)c1ccncc12,radiometric,1 µM,65
Nc1ncnc2occ(-c3ccc(NC(=O)Nc4cc(C(F)(F)F)ccc4F)cc3)c12,,20 µM,80
O=C(Nc1cnn(-c2csc(C(=O)NC3COC3)c2)c1)Nc1ccccc1Cl,,5 µM,87
O=C(O)c1ccc2c(c1)nc(NCCc1ccccc1)c1ccncc12,radiometric,1 µM,114
O=C(Nc1cnn(-c2csc(C(=O)NC3COC3)c2)c1)Nc1c(F)cccc1Cl,,5 µM,82.8
COc1cc(Cl)c(C(=O)N[C@@H](CN[C@H]2CC[C@@H](N)CC2)Cc2ccc(C#N)cc2)cc1-c1ccc(CN[C@H](C)c2ccc(C)cc2)o1,,1 µM,101
